Drawing on ChEMBL document CHEMBL3813670, “Unique Polybrominated Hydrocarbons from the Australian Endemic Red Alga Ptilonia australasica” (J Nat Prod, 2016), this text covers Activity, IC50 and inhibition for four compounds.

Activity calls are given as the source filed them. No cut-off for these calls is given here.

The nature of assay [1]: Cell cycle arrest in human PC3 cells assessed as accumulation at S phase at 1.3 uM after 24 hrs by propidium iodide staining based flow cytometry (reference value: 15.3 +/- 3.1%). The following applies: PC-3. It is filed as functional. The essentials: (§1)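 PC3 cells exposed to compound at various concentrations for 24 h, then harvested, rinsed in ice-cold PBS and fixed in 70% alcohol at −20 °C for 16 h. After a second cold PBS wash, cells were held 20 min at room temperature in 1 mL containing 0.1% Triton X-100, 0.2 mg RNase A and 2 μL PI (1 mg/mL). DNA content was read by flow cytometry.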
In general terms: A flow cytometer gives signals particle by particle.

A short description of assay [2]: Cell cycle arrest in human PC3 cells assessed as accumulation at S phase at 0.4 uM after 24 hrs by propidium iodide staining based flow cytometry (reference value: 15.3 to 25.8%). It is filed as functional. The following applies: PC-3. The method, boiled down: as §1
Assay [3] in a line: Cytotoxicity against human PC3 cells assessed as growth inhibition after 72 hrs by Alamar blue assay. Format: functional, cell-based. The note with it: PC-3, 72 h. (The colour change of resazurin is a common sign of viable cells or microbes.)
A short description of assay [4]: Cell cycle arrest in human PC3 cells assessed as accumulation at G0/G1 phase at 1.3 uM after 24 hrs by propidium iodide staining based flow cytometry (reference value: 62.5 +/- […]%). The following applies: PC-3. It is filed as functional.
Assay [5] is described as follows: Cell cycle arrest in human PC3 cells assessed as accumulation at G2/M phase at 1.3 uM after 24 hrs by propidium iodide staining based flow cytometry (reference value: 22.2 +/- 0.4%). It is filed as functional. The following applies: PC-3. The essentials:
as §1

Assay [6] is described as follows: Cell cycle arrest in human PC3 cells assessed as accumulation at G0/G1 phase at 0.4 uM after 24 hrs by propidium iodide staining based flow cytometry (reference value: 55.6 to 62.5%). It is filed as functional. The following applies: PC-3. The essentials:
as §1

A short description of assay [7]: Cell cycle arrest in human PC3 cells assessed as accumulation at S phase at 4 uM after 24 hrs by propidium iodide staining based flow cytometry (reference value: 15.3 +/- 3.1%). Format: functional. The following applies: PC-3. The essentials:
as §1

Assay [8] can be described thus: Cell cycle arrest in human PC3 cells assessed as accumulation at G2/M phase at 4 uM after 24 hrs by propidium iodide staining based flow cytometry (reference value: 22.2 +/- 0.4%). Format: functional. The following applies: PC-3. The essentials: as §1
The nature of assay [9]: Cell cycle arrest in human PC3 cells assessed as accumulation at G2/M phase at 0.4 uM after 24 hrs by propidium iodide staining based flow cytometry (reference value: 18.7 to 22.2%). The following applies: PC-3. It is filed as functional. The essentials:
as §1

Assay [10] can be described thus: Cell cycle arrest in human PC3 cells assessed as accumulation at G0/G1 phase at 4 uM after 24 hrs by propidium iodide staining based flow cytometry (reference value: 62.5 +/- […]%). Format: functional. The note with it: PC-3.
Assay [11] is described as follows: Cell cycle arrest in human PC3 cells assessed as accumulation at S phase at 0.04 uM after 24 hrs by propidium iodide staining based flow cytometry (reference value: 25.8 +/- 0.7%). Format: functional. The note with it: PC-3. The method, boiled down:
as §1

The nature of assay [12]: Cell cycle arrest in human PC3 cells assessed as accumulation at S phase at 0.13 uM after 24 hrs by propidium iodide staining based flow cytometry (reference value: 25.8 +/- 0.7%). The note with it: PC-3. Format: functional. The method, boiled down:
as §1

Assay [13] is described as follows: Cell cycle arrest in human PC3 cells assessed as accumulation at G0/G1 phase at 0.13 uM after 24 hrs by propidium iodide staining based flow cytometry (reference value: 55.6 +/- 1.4%). It is filed as functional. The following applies: PC-3. The essentials: as §1
Assay [14] in a line: Cell cycle arrest in human PC3 cells assessed as accumulation at G2/M phase at 0.13 uM after 24 hrs by propidium iodide staining based flow cytometry (reference value: 18.7 +/- 0.7%). It is filed as functional. The note with it: PC-3. The method, boiled down: as §1
The nature of assay [15]: Cell cycle arrest in human PC3 cells assessed as accumulation at G0/G1 phase at 0.04 uM after 24 hrs by propidium iodide staining based flow cytometry (reference value: 55.6 +/- 1.4%). It is filed as functional. The following applies: PC-3. The method, boiled down: as §1
A short description of assay [16]: Cell cycle arrest in human PC3 cells assessed as accumulation at G2/M phase at 0.04 uM after 24 hrs by propidium iodide staining based flow cytometry (reference value: 18.7 +/- 0.7%). Format: functional. The following applies: PC-3. The essentials:
as §1

The next assay relates to PC-3. The experiment in a line: Cytotoxicity against human PC3 cells assessed as growth inhibition at 80 uM after 72 hrs by Alamar blue assay. Format: functional, cell-based.

As to `Cc1oc(C(Br)=C(Br)Br)cc(=O)c1O`, the Activity is 21.5% in assay [1]; 18.2% in assay [2]; 72.7% in [4]; 5.8% in assay [5]; 63.7% in assay [6]; 23.8% in [7]. Further, the Activity in assay [8] worked out at 2.9%; in [9], 18.1%; in [10] it was 73.3%. Also, the IC50 in assay [3] was 10000 nM.
As to `CC[C@@]1(O)C(Br)=C(Br)C(=O)C1=C(Br)Br`, the Activity in assay [2] amounted to 11.5%; in [11], 18.1%; in [12], 13.8%; in [13], 75%; in assay [14], 11.2%; in assay [6], 88.4%. Moreover, the Activity in assay [15] came to 63.3%; in [16], 13.6%; in assay [9] it was 0.1%. The IC50 in assay [3] is 440 nM.
As to `CC(=O)O[C@@H](C(Br)=C(Br)Br)C(Br)Br`, the inhibition entry with PC-3 is “inactive”.
On to `CC(=O)O[C@H]1C(=O)[C@@]2(C)[C@H]([C@H](OC(=O)c3ccccc3)[C@]3(O)C[C@H](OC(=O)[C@H](O)[C@@H](NC(=O)c4ccccc4)c4ccccc4)C(C)=C1C3(C)C)[C@]1(OC(C)=O)CO[C@@H]1C[C@@H]2O` [PACLITAXEL], for which, in assay [3], the IC50 stood at 2 nM.

What is called IC50 is the concentration that inhibits the measured activity by half.
